Experimental data as given in paper PMC4252766 (FEBS letters, 2014).

Experiments:
BRPF1 bromodomain [1] = assay: X-ray crystallography of BRPF1 bromodomain with histone peptides; assay type: binding, human; conditions: co-crystal structures PDB 4QYL (H2AK5ac) and 4QYD (H4K12ac)
Outline: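 E. coli-expressed BRPF1 bromodomain (residues 629–742), gel-filtered into 20 mM Tris pH 8.0, 150 mM NaCl, 1 mM DTT; 2.3 mM protein + 5 mM peptide; drops at 4°C. H2AK5ac: 0.2 M NH₄SO₄, 0.1 M MES pH 6.5, 30% PEG MME 5,000, seeding, 1% propylene glycol. H4K12ac: 0.1 M HEPES pH 7.5, 10% PEG 6,000, 5% MPD. Flash-cooled, 100 K.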

BRPF1 bromodomain [2] = conditions: ref [31]; cited from earlier work

binding by x-ray crystallography (BRPF1 bromodomain [1]) | Substance | histone ligand preference (BRPF1 bromodomain [2])
bind | GKGGKGLG Kac GGAKR [H4K12ac] | preferentially binds
bind | SGRG Kac QGGKARA [H2AK5ac] | preferentially binds
